Legend:
RAW264.7 [1] = experiment: Anti-inflammatory activity in mouse RAW264.7 cells assessed as inhibition of LPS-induced nitric oxide production preincubated for 30 mins followed by LPS-stimulation and measured after 24 hrs by Griess assay; format: functional, cell-based
How it was run: (§1)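 RAW 264.7 macrophages stimulated with LPS; NO release quantified. Single-point screen at 50 μM; IC50 derived by nonlinear regression of sigmoidal dose–response curve, reported with 95% confidence intervals. Dexamethasone as positive control.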

RAW264.7 [2] = experiment: Cytotoxicity against mouse RAW264.7 cells assessed as reduction in cell viability at >50 uM measured after 24 hrs by MTT assay; format: cell-based; conditions: raw264.7, 24 h
RAW264.7 [3] = experiment: Anti-inflammatory activity in mouse RAW264.7 cells assessed as inhibition of LPS-induced nitric oxide production at 50 uM preincubated for 30 mins followed by LPS-stimulation and measured after 24 hrs by Griess assay relative to control; format: functional; how it was run: as §1

With `CC1(C)CC[C@]2(C(=O)O)[C@H](O)C[C@]3(C)C(=CC[C@@H]4[C@@]5(C)C[C@H](O)[C@H](O[C@@H]6O[C@H](CO[C@@H]7OC[C@H](O)[C@H](O)[C@H]7O)[C@@H](O)[C@H](O)[C@H]6O)C(C)(C)[C@@H]5CC[C@]43C)[C@@H]2C1` the IC50 (RAW264.7 [1]) was over 50000 nM and the Activity (RAW264.7 [2]) was “Non-Toxic”.
`CC1(C)CC[C@]2(C(=O)O[C@@H]3OC[C@@H](O)[C@H](O)[C@H]3O)[C@H](O)C[C@]3(C)C(=CC[C@@H]4[C@@]5(C)C[C@H](O)[C@H](O[C@@H]6O[C@H](CO[C@@H]7OC[C@H](O)[C@H](O)[C@H]7O)[C@@H](O)[C@H](O)[C@H]6O)C(C)(C)[C@@H]5CC[C@]43C)[C@@H]2C1` was tested, and the IC50 (RAW264.7 [1]) was over 50000 nM and the Activity (RAW264.7 [2]) was “Non-Toxic”.
With `C[C@@H]1O[C@@H](O[C@H]2[C@H](OC(=O)[C@]34CCC(C)(C)C[C@H]3C3=CC[C@@H]5[C@@]6(C)CC[C@H](O[C@@H]7O[C@H](CO[C@@H]8OC[C@H](O)[C@H](O)[C@H]8O)[C@@H](O)[C@H](O)[C@H]7O)C(C)(C)[C@@H]6CC[C@@]5(C)[C@]3(C)C[C@H]4O)OC[C@@H](O)[C@@H]2O)[C@H](O)[C@H](O)[C@H]1O[C@@H]1OC[C@H](O)[C@H](O[C@@H]2OC[C@@H](O)[C@H](O)[C@H]2O)[C@H]1O` the inhibition at 50 µM (RAW264.7 [3]) was over 50% and the IC50 (RAW264.7 [1]) was 2100 nM.
Work on `C[C@@H]1O[C@@H](O[C@@H]2[C@@H](O[C@@H]3O[C@@H](C)[C@H](O[C@@H]4OC[C@@H](O)[C@H](O)[C@H]4O)[C@@H](O[C@@H]4OC[C@](O)(CO)[C@H]4O)[C@H]3O)[C@H](OC(=O)[C@]34CCC(C)(C)C[C@H]3C3=CC[C@@H]5[C@@]6(C)C[C@H](O)[C@H](O[C@@H]7O[C@H](CO[C@@H]8OC[C@H](O)[C@H](O)[C@H]8O)[C@@H](O)[C@H](O)[C@H]7O)C(C)(C)[C@@H]6CC[C@@]5(C)[C@]3(C)CC4)OC[C@H]2O)[C@H](O)[C@H](O)[C@H]1O` yielded an inhibition at 50 µM (RAW264.7 [3]) of over 50% and an IC50 (RAW264.7 [1]) of 42100 nM.
`C[C@@H]1O[C@@H](O[C@@H]2[C@@H](O)[C@H](O[C@@H]3[C@@H](O[C@@H]4OC[C@](O)(CO)[C@H]4O)[C@@H](O)[C@H](O[C@H]4[C@H](OC(=O)[C@]56CCC(C)(C)C[C@H]5C5=CC[C@@H]7[C@@]8(C)C[C@H](O)[C@H](O[C@@H]9O[C@H](CO[C@@H]%10OC[C@H](O)[C@H](O)[C@H]%10O)[C@@H](O)[C@H](O)[C@H]9O)C(C)(C)[C@@H]8CC[C@@]7(C)[C@]5(C)C[C@H]6O)OC[C@@H](O)[C@@H]4O)O[C@H]3C)OC[C@@H]2O)[C@H](O)[C@H](O)[C@H]1O` showed an inhibition at 50 µM (RAW264.7 [3]) of over 50% and an IC50 (RAW264.7 [1]) of 2700 nM.
For `C[C@@H]1O[C@@H](O[C@H]2[C@H](OC(=O)[C@]34CCC(C)(C)C[C@H]3C3=CC[C@@H]5[C@@]6(C)C[C@H](O)[C@H](O[C@@H]7O[C@H](CO[C@@H]8OC[C@H](O)[C@H](O)[C@H]8O)[C@@H](O)[C@H](O)[C@H]7O)C(C)(C)[C@@H]6CC[C@@]5(C)[C@]3(C)CC4)OC[C@@H](O)[C@@H]2O)[C@H](O)[C@H](O[C@@H]2OC[C@](O)(CO)[C@H]2O)[C@H]1O[C@@H]1OC[C@@H](O)[C@H](O)[C@H]1O`, the IC50 (RAW264.7 [1]) was over 50000 nM and the Activity (RAW264.7 [2]) was “Non-Toxic”.
In the case of `C[C@@H]1C[C@H]2[C@@H]3CCC4=CC(=O)C=C[C@]4(C)[C@@]3(F)[C@@H](O)C[C@]2(C)[C@@]1(O)C(=O)CO` [DEXAMETHASONE], the IC50 (RAW264.7 [1]) is reported as 10 nM.

From ChEMBL document CHEMBL4316631, “Anti-inflammatory Potential of Saponins from Aster tataricus via NF-κB/MAPK Activation” (J Nat Prod, 2019)
